The values that follow come from PubChem BioAssay.

Experiment [1] is described as follows: inhibitors of TNFa-induced NFkB p65 translocation, primary screen, imaging, HUVEC, MLSMR starter and 10KST1 sets (AID 438;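 active = inhibition above 20% together with a positive visual image hit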;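 note: compound added about 3h40 before a 20 min TNFalpha stimulation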;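 for inhibition: signal is the nuclear over cytoplasmic p65 intensity ratio per well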). The following applies: HUVEC TNFa-induced p65 nuclear translocation; cell count: measured here: nuclei count (cytotoxicity indicator), at 2.08 µM; inhibition: at 2 µM, stronger effect = higher value, 0% TNFa-plus-vehicle, 100% no-TNFa wells.
The nature of experiment [2]: inhibitors of mutant huntingtin aggregation, primary screen, imaging, exon1htt(103Q)mCFP cells, high-content imaging (AID 483;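 active = visual image review flags a hit and inhibition of aggregation exceeds 20%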;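 note: compound exposure lasted 3 days before fixation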;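 for nuclei count: percent of the per-plate median nuclei count of sample wells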). Particulars: exon1htt(103Q)mCFP cell line, aggregate imaging, at 2 µM; inhibition of aggregation: stronger effect = higher value; nuclei count: measured here: cell count, toxicity.
Experiment [3] is described as follows: inhibitors of E-selectin induction by TNFa, primary screen, imaging, HUVEC, immunofluorescence, MLSMR starter and 10KST1 sets (AID 487;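 active = visually confirmed hit in the image check and inhibition above 20%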;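 for inhibition: signal is fraction of cell area covered by stained E-selectin grains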;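 for nuclei count: 100% = median nuclei count of all wells on the same plate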). Particulars: HUVEC TNFalpha-induced E-selectin immunofluorescence imaging, at 2 µM; inhibition: stronger effect = higher value; nuclei count: measured here: cell number, toxicity.
Experiment [4] addresses Voltage-gated potassium channel subunit beta-2 (Rattus norvegicus) (UniProt P62483). Briefly: KvBeta enzyme negative modulators, primary screen, biochemical, NADPH fluorescence (AID 622;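 active = fluorescence slope higher than the sample average by over 3 SD, cut at about -0.22 in these data, passing the limit was not always enough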;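 note: slope of raw intensity against log time taken from 70 to 1610 s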). Particulars: recombinant KvBeta, 4-cyanobenzaldehyde reduction, at 10 µM, stronger effect = higher value.
The target is the same in experiment [5]. Briefly: KvBeta positive modulators, primary screen, biochemical, NADPH fluorescence (AID 623;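 active = NADPH fluorescence slope more negative than the mean of all samples by about 3 SD, 99.7% confidence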;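 note: fluorescence intensity change per second fitted from 20 to 320 s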). The following applies: Recombinant KvBeta, NADPH fluorescence decrease slope, 10 min; at 10 µM; stronger effect = lower value.
For experiment [6], the target named is Muscarinic acetylcholine receptor M4 (Homo sapiens) (UniProt P08173). Briefly: compounds altering M4/GIRK thallium flux, either direction, primary screen, M4 allosteric agonist project, cell-based, HEK293 M4/GIRK, BTC-AM (AID 625).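 Note: thallium influx through GIRK channels coupled to M4 in HEK293 cells with BTC-AM dye.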 Particulars: at 10 µM, actives lie on both sides. In short, it runs like this:
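Material: M4/GIRK1/GIRK2 stable HEK293 cell line. Medium: pH 7.3 thallium assay buffer. Dosing: single compound concentration, 10 µM final. Schedule: 1 h dye loading, 2 min kinetic read. Measured by: kinetic fluorescence with BTC-AM dye. Read-out: post-addition slope, 15–24 s, of baseline-normalized fluorescence. Benchmarks: carbachol and DMSO controls.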

The nature of experiment [7]: inhibitors of Sendai virus-induced IRF3 signaling, primary screen, TLR/RLR signaling modifier project, cell-based, Sendai virus stimulus, luciferase, 10K MLSCN set (AID 602276;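 active = inhibition at or above 50% at 10 µM; inactive = inhibition below 50%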;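 note: firefly luciferase from ISG56 promoter only with Renilla not read in this screen; 0% = Sendai virus plus DMSO and 100% = medium plus DMSO without virus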). The following applies: HEK293 RL24 IRF3 luciferase reporter, at 10 µM, stronger effect = higher value.
The nature of experiment [8]: inhibitors of poly I:C-induced TLR3 signaling, primary screen, cell-based, poly I:C stimulus, luciferase, 10K MLSCN set (AID 602277;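 active = inhibition of the reporter signal at or above 50%; inactive = inhibition below 50%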). The following applies: HEK293-TLR3 RL24 IRF3 luciferase reporter, at 10 µM, stronger effect = higher value.

SMILES strings stand for the structures. Active and inactive are the calls of the source.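 Rule for the calls, unless noted: active = fluorescence slope after compound addition differing from the mean of all tested samples at 99.7% confidence, mostly higher but some lower; inactive = the rest.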

Sequence of Voltage-gated potassium channel subunit beta-2 (Rattus norvegicus) (P62483 whole entry, looked up): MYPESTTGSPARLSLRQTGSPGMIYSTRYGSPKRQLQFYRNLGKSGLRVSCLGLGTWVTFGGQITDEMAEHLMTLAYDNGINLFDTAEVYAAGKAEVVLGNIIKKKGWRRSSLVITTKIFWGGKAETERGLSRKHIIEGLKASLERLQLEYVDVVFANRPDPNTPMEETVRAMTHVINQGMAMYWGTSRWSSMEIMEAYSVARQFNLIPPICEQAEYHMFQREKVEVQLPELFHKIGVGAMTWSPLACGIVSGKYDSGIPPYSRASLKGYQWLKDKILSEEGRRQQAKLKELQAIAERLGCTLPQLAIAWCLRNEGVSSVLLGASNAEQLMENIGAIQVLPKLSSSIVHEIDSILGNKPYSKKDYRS
Sequence of Muscarinic acetylcholine receptor M4 (Homo sapiens) (P08173 whole entry, looked up): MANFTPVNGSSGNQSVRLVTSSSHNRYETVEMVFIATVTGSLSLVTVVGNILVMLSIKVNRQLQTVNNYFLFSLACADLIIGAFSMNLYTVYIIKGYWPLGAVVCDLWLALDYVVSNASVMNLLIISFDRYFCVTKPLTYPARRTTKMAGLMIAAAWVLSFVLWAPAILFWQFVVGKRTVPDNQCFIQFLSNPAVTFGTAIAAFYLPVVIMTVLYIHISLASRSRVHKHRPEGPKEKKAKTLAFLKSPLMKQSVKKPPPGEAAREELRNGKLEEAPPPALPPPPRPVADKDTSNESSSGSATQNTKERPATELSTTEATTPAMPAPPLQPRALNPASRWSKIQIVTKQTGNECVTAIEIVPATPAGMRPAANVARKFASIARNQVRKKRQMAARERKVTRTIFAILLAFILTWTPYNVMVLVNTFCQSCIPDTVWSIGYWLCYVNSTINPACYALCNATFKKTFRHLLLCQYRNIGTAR

`COc1ccccc1Nc1nc(N)nc(CN2CCN(c3ccccc3F)CC2)n1`: the cell count in experiment [1] came out at 561. Further, the inhibition in experiment [1] was -12.1% (inactive); in experiment [3], 25.3% (inactive); in experiment [7], -5.08% (inactive); in experiment [8], -10.4% (inactive). The inhibition of aggregation in experiment [2] is -5.7% (inactive). For the same molecule, the nuclei count in experiment [2] amounted to 97.3%; in experiment [3], 97.6%. In addition, the figures for the fluorescence slope in experiment [4] and in experiment [6] were -0.571 (inactive) and 0.00301 (inactive), respectively. The NADPH fluorescence slope in experiment [5] is -2.2e-05 (inactive).
Turning to `O=c1c2c(nc3nc(COc4ccccc4)[nH]n13)CCC2`, the cell count in experiment [1] stood at 305. Besides, the inhibition is 5.6% (inactive) in experiment [1], -89.8% (inactive) in experiment [3], 15.2% (inactive) in experiment [7] and 18% (inactive) in experiment [8]. The inhibition of aggregation in experiment [2] is 19.9% (inactive). For the same molecule, the nuclei count is 100% in experiment [2] and 102% in experiment [3]. The figures for the fluorescence slope in experiment [4] and in experiment [6] were -0.539 (inactive) and 0.00436 (inactive), respectively. Also, the NADPH fluorescence slope in experiment [5] is -9.7e-06 (inactive).
Turning to `CCOC(=O)c1[nH]c2ccc(F)cc2c1NC(=O)C(C)N1CCc2cc(OC)c(OC)cc2C1` (centres undefined), the cell count in experiment [1] turned out to be 436. Further, the inhibition in experiment [1] was 0.5% (inactive); in experiment [3], 42.5% (inactive); in experiment [7], -0.796% (inactive); in experiment [8] it was 35.3% (inactive). For the same molecule, the inhibition of aggregation in experiment [2] is 15.1% (inactive). The nuclei count was 76.9% in experiment [2] and 96% in experiment [3]. Further, the fluorescence slope in experiment [4] is -0.574 (inactive); in experiment [6], 0.00265 (inactive). The NADPH fluorescence slope in experiment [5] is -3.4e-05 (inactive).
As to `Nc1nonc1NC(=O)CSc1nc2ccccc2s1`, the cell count in experiment [1] was 519. Also, the inhibition in experiment [1] was -8.4% (inactive); in experiment [3], -50.5% (inactive); in experiment [7], -7.11% (inactive); in experiment [8] it was 15.4% (inactive). The inhibition of aggregation in experiment [2] is 39.8% (active). In addition, the nuclei count in experiment [2] is 61.2%; in experiment [3], 103%. The figures for the fluorescence slope in experiment [4] and in experiment [6] were -0.515 (inactive) and 0.00565 (inactive), respectively. The NADPH fluorescence slope in experiment [5] was -0.000124 (inactive).
For the molecule `CCn1c(Cc2ccc(OC)cc2)nnc1SCC(=O)Nc1cccc(C(=O)OC)c1`, the cell count in experiment [1] was 433. The inhibition in experiment [1] is 6% (inactive); in experiment [3], -29.7% (inactive); in experiment [7] it was 12.3% (inactive); in experiment [8], 8.51% (inactive). In addition, the inhibition of aggregation in experiment [2] was 0.9% (inactive). Also, the nuclei count is 110% in experiment [2] and 107% in experiment [3]. For the same molecule, the fluorescence slope in experiment [4] was -0.469 (inactive); in experiment [6] it was 0.00613 (inactive). The NADPH fluorescence slope in experiment [5] is -1.6e-05 (inactive).
Take `COC(=O)c1c(N)nc(C)n1-c1ccc(OC)cc1`: the cell count in experiment [1] was 324. Besides, the inhibition in experiment [1] was -9.2% (inactive); in experiment [3], 2.7% (inactive); in experiment [7] it was 5.37% (inactive); in experiment [8] it was 9.69% (inactive). In addition, the inhibition of aggregation in experiment [2] was 32.1% (active). Also, the nuclei count is 70.1% in experiment [2] and 103% in experiment [3]. Also, the fluorescence slope in experiment [4] was -0.364 (inactive); in experiment [6] it was 0.00554 (inactive). Moreover, in experiment [5], the NADPH fluorescence slope was 3e-05 (inactive).
`O=c1c[n+]([O-])c2ccccc2n1OCc1ccccn1`: the cell count in experiment [1] came out at 649. For the same molecule, the inhibition in experiment [1] was -0.8% (inactive); in experiment [3] it was -73% (inactive); in experiment [7] it was -4.06% (inactive); in experiment [8] it was -7.39% (inactive). Moreover, the inhibition of aggregation in experiment [2] is -17.9% (inactive). The figures for the nuclei count in experiment [2] and in experiment [3] were 103% and 106%, respectively. For the same molecule, the figures for the fluorescence slope in experiment [4] and in experiment [6] were -0.464 (inactive) and 0.00798 (inactive), respectively. Besides, the NADPH fluorescence slope in experiment [5] is 2.5e-05 (inactive).
Regarding `Cc1coc(NC(=O)CSc2nc(-c3ccncc3)cc(C(F)(F)F)c2C#N)n1`, the cell count in experiment [1] turned out to be 740. Further, the inhibition in experiment [1] was -7.9% (inactive); in experiment [3] it was -29.3% (inactive); in experiment [7] it was 5.59% (inactive); in experiment [8] it was 8.54% (inactive). Also, the inhibition of aggregation in experiment [2] is 16.1% (inactive). Also, the nuclei count stood at 86.8% in experiment [2] and 115% in experiment [3]. Further, the fluorescence slope is -0.471 (inactive) in experiment [4] and 0.00557 (inactive) in experiment [6]. For the same molecule, in experiment [5], the NADPH fluorescence slope was -2.9e-05 (inactive).
As to `O=C(Nc1cccc2c1CCCC2)C1CCN(c2nnnn2-c2ccccc2)CC1`, the cell count in experiment [1] came out at 653. Moreover, the inhibition in experiment [1] was 1.7% (inactive); in experiment [3] it was -20.6% (inactive); in experiment [7], 10.2% (inactive); in experiment [8], 10.8% (inactive). In addition, in experiment [2], the inhibition of aggregation is 0.3% (inactive). The nuclei count in experiment [2] and in experiment [3] was 109% in each case. Also, the fluorescence slope in experiment [4] is -0.566 (inactive); in experiment [6] it was 0.00472 (inactive). Moreover, the NADPH fluorescence slope in experiment [5] was 2.3e-05 (inactive).
For `Nc1nc(-c2ccc(Cl)cc2)cc(C(F)(F)F)n1`, in experiment [1], the cell count was found to be 439. In addition, the inhibition in experiment [1] was 2.1% (inactive); in experiment [3] it was -16.4% (inactive); in experiment [7], 1.69% (inactive); in experiment [8], -12.7% (inactive). For the same molecule, in experiment [2], the inhibition of aggregation is 4.9% (inactive). Besides, the results for the nuclei count in experiment [2] and in experiment [3] were 103% and 109%, respectively. Also, the fluorescence slope in experiment [4] is -0.582 (inactive); in experiment [6], 0.00927 (inactive). Besides, the NADPH fluorescence slope in experiment [5] was -1.9e-07 (inactive).
For `c1csc(-c2nc3nc4ccccc4nc3n2Cc2ccc3c(c2)OCO3)c1`, the cell count in experiment [1] came out at 837. For the same molecule, the inhibition in experiment [1] is 1.7% (inactive); in experiment [3], -9.5% (inactive); in experiment [7], -28.9% (inactive); in experiment [8] it was -79.4% (inactive). For the same molecule, the inhibition of aggregation in experiment [2] is -18.6% (inactive). Also, the nuclei count in experiment [2] amounted to 114%; in experiment [3] it was 108%. Further, the fluorescence slope was -0.405 (inactive) in experiment [4] and 0.00582 (inactive) in experiment [6]. In experiment [5], the NADPH fluorescence slope is -4.1e-05 (inactive).
For `O=C(NCc1n[nH]c(=S)n1-c1ccc(F)cc1)c1ccco1`, the cell count in experiment [1] was found to be 711. The inhibition was -16.8% (inactive) in experiment [1], -72.4% (inactive) in experiment [3], 12.1% (inactive) in experiment [7] and 13.9% (inactive) in experiment [8]. The inhibition of aggregation in experiment [2] was -0.3% (inactive). Also, the figures for the nuclei count in experiment [2] and in experiment [3] were 102% and 126%, respectively. Further, the fluorescence slope was -0.463 (inactive) in experiment [4] and 0.00529 (inactive) in experiment [6]. Also, the NADPH fluorescence slope in experiment [5] is -2.7e-05 (inactive).
With `O=C(NCC1CCCO1)C1CC(c2ccc(Cl)c(Cl)c2)=NO1` (centres undefined), in experiment [1], the cell count stood at 838. Also, the inhibition in experiment [1] was -0.7% (inactive); in experiment [3] it was -247% (inactive); in experiment [7], 3.78% (inactive); in experiment [8], -3.62% (inactive). Moreover, the inhibition of aggregation in experiment [2] is 4.4% (inactive). Moreover, the nuclei count in experiment [2] is 103%; in experiment [3] it was 132%. Also, the fluorescence slope in experiment [4] is -0.472 (inactive); in experiment [6], 0.00536 (inactive). In addition, the NADPH fluorescence slope in experiment [5] was -3.1e-05 (inactive).
On to `COc1cc(-c2nnc(SCC(=O)c3cc(C)n(CC4CCCO4)c3C)o2)cc(OC)c1OC` (centres undefined), for which the cell count in experiment [1] is 317. The inhibition in experiment [1] is 2.8% (inactive); in experiment [3], -43.2% (inactive); in experiment [7] it was 24.8% (inactive); in experiment [8], 27.1% (inactive). Besides, the inhibition of aggregation in experiment [2] was 23.1% (inactive). The nuclei count in experiment [2] was 94.5%; in experiment [3] it was 115%. The fluorescence slope in experiment [4] is -0.245 (inactive); in experiment [6], 0.00647 (inactive). Besides, in experiment [5], the NADPH fluorescence slope was -3.7e-06 (inactive).
